For 21 molecules, Ki results are on record in ChEMBL document CHEMBL1134475, “3-(4-Fluoropiperidin-3-yl)-2-phenylindoles as high affinity, selective, and orally bioavailable h5-HT(2A) receptor antagonists” (J Med Chem, 2001).

In experiment [1] the target is D(2) dopamine receptor (Homo sapiens, UniProt P14416). Briefly: Ability to displace [3H]spiperone binding to CHO cells stably expressing dopamine receptor D2. It is filed as cell-based.
Experiment [2] concerns the target 5-hydroxytryptamine receptor 2A (Homo sapiens, UniProt P28223). As to the kind of experiment: Ability to displace [3H]ketanserin binding to human 5-hydroxytryptamine 2A receptor stably expressed in CHO cells. It is filed as cell-based. Put shortly: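 Membranes from CHO cells stably expressing human 5-HT2A, homogenized in 50 mM Tris-HCl pH 7.5, at 2 mg wet weight/mL. Ki from nonlinear least-squares regression, geometric mean of at least three determinations.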

Experiment [3] addresses T1, Adrenergic receptor alpha-1 (Rattus norvegicus, UniProt P15823+P23944+P43140).
T1 sequence (P15823 whole entry): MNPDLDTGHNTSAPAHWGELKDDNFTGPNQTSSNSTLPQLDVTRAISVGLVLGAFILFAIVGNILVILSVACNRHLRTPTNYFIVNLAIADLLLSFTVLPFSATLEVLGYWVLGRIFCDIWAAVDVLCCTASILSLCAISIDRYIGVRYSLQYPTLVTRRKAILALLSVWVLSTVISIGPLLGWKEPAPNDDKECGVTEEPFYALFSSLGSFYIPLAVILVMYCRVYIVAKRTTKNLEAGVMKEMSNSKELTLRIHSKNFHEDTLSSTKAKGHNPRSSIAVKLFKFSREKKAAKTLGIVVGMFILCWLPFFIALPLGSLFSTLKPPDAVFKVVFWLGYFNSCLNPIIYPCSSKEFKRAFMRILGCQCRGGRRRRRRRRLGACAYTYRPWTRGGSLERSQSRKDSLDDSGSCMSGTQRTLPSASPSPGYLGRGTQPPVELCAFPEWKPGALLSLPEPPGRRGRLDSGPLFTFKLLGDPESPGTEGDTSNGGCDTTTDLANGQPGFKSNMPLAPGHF
T1 sequence (P23944 whole entry): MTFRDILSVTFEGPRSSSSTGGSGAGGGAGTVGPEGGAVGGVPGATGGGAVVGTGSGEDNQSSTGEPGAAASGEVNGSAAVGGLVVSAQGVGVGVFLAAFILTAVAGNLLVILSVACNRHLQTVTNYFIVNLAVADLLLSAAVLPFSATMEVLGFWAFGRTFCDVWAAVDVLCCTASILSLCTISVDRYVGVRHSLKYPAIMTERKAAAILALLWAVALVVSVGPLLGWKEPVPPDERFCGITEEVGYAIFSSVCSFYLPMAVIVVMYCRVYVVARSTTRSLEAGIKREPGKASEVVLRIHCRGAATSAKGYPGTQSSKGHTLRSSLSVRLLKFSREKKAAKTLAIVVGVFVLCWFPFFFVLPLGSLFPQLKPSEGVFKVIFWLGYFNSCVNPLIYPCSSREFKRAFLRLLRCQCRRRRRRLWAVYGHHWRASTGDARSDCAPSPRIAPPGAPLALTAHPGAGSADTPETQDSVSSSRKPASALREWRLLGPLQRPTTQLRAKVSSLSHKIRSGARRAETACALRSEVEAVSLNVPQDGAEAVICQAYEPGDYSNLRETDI
T1 sequence (P43140 whole entry): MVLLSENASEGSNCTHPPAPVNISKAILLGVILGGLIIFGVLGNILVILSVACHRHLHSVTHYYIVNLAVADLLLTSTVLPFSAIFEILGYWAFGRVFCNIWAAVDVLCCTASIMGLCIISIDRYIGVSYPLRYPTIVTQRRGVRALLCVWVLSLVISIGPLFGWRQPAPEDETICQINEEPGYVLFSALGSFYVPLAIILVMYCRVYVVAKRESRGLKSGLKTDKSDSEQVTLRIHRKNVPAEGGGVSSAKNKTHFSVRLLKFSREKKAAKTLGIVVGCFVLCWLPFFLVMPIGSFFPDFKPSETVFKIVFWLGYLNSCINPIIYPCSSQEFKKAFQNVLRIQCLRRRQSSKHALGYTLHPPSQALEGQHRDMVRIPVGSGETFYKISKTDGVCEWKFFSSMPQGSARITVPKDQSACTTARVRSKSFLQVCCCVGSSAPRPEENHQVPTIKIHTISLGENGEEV
Briefly: Ability to displace [3H]-prazosin binding to rat cortical membranes expressing Alpha-1 adrenergic receptors.

In experiment [4] the target is Voltage-gated inwardly rectifying potassium channel KCNH2 (Homo sapiens, UniProt Q12809). As to the kind of experiment: Displacement of [3H]dofetilide from HEK cells expressing hERG voltage dependent IKr potassium channel Kv11.1. (In general: Displacement assays read how much labelled ligand stays bound in the presence of the test substance.)
Experiment [5] has as its target T2, 5-hydroxytryptamine receptor 2C (Homo sapiens, UniProt P28335).
T2 sequence (P28335 whole entry): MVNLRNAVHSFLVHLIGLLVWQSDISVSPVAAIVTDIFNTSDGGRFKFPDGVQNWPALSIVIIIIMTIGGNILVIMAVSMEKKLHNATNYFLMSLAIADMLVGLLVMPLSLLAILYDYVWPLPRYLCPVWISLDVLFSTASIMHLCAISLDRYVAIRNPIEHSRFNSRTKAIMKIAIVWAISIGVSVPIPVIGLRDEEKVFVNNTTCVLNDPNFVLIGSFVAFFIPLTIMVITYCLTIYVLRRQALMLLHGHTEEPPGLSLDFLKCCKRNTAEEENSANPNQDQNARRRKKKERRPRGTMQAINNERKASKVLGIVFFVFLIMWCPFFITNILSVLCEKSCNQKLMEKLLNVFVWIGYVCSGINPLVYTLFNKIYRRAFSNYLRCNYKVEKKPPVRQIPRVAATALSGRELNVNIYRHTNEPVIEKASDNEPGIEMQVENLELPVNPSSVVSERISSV
Briefly: Ability to displace [3H]mesulergine binding to human 5-hydroxytryptamine 2C receptor stably expressed in CHO cells. It is filed as cell-based.

Sequence of D(2) dopamine receptor (P14416 whole entry): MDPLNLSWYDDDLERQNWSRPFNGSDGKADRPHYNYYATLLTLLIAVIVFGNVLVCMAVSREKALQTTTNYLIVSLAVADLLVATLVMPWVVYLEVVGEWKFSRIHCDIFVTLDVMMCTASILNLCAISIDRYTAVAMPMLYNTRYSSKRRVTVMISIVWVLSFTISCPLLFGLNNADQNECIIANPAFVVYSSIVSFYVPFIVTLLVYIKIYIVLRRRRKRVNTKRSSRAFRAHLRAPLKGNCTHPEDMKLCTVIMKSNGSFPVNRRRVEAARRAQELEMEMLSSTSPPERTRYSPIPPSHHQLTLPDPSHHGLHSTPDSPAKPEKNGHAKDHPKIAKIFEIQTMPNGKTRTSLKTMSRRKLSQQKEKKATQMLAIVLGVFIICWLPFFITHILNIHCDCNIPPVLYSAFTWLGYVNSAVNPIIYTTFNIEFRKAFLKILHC
Sequence of 5-hydroxytryptamine receptor 2A (P28223 whole entry): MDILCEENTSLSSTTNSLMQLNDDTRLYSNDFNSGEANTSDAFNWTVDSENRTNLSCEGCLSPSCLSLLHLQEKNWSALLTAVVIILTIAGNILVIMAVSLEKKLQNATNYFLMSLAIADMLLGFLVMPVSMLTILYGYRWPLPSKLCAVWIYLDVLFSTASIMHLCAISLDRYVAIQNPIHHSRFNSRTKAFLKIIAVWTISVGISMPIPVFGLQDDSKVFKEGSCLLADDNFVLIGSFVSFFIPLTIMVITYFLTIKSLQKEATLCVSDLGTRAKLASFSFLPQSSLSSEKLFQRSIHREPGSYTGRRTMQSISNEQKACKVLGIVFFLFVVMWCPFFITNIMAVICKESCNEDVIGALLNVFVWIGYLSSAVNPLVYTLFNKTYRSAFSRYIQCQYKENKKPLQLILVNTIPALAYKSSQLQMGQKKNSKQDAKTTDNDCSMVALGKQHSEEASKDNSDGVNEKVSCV
Sequence of Voltage-gated inwardly rectifying potassium channel KCNH2 (Q12809 whole entry): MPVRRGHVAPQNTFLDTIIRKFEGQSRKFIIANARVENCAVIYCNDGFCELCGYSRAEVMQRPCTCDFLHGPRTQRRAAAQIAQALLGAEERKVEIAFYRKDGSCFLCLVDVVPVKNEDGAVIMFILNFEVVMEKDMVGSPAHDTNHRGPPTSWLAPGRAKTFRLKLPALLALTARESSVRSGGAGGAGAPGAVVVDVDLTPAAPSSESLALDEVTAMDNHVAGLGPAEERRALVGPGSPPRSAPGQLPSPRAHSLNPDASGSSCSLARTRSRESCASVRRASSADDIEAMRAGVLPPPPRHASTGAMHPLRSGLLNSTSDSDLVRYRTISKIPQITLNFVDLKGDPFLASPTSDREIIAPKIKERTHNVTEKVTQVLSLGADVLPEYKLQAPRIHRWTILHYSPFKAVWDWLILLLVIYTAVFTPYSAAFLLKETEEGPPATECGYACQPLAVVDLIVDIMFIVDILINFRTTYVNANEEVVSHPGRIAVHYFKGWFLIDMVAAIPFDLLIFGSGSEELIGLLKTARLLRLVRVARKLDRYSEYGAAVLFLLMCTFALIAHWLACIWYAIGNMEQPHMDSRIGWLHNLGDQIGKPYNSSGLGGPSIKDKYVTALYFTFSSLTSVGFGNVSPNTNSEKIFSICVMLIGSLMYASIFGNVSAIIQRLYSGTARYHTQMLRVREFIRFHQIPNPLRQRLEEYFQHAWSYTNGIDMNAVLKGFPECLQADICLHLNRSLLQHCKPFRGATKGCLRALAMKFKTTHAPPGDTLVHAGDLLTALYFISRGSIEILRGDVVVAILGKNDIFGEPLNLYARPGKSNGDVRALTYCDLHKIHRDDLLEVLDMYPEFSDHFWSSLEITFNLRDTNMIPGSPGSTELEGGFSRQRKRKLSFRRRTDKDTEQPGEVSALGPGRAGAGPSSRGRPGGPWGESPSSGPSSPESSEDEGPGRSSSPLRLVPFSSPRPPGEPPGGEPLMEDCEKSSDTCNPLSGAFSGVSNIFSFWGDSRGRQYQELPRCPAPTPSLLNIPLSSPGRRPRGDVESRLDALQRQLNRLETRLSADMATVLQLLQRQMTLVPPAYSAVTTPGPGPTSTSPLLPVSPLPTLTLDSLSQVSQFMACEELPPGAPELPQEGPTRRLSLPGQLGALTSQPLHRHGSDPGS

In general, Ki refers to a measure of affinity in units of concentration, obtained from inhibition or displacement. `F[C@H]1CCNC[C@@H]1c1c(-c2ccccc2)[nH]c2ccccc12`: the inhibition constant (Ki) in experiment [1] was above 1700 nM; in experiment [2], 220 nM.
Take `Fc1ccc2c([C@@H]3CNCC[C@H]3F)c(-c3ccoc3)[nH]c2c1`: the Ki in experiment [1] is above 1600 nM; in experiment [3], 3.6 nM; in experiment [2], 0.54 nM.
As for `Fc1ccc2c([C@@H]3CNCC[C@H]3F)c[nH]c2c1`, the affinity in experiment [2], expressed as Ki, was 70 nM.
On to `O[C@@H]1CCNC[C@H]1c1c(-c2ccccc2)[nH]c2ccccc12`, for which the figures for the Ki in experiment [1] and in experiment [2] were above 1600 nM and 3.3 nM, respectively.
For the molecule `c1ccc(-c2[nH]c3ccccc3c2C2CCNCC2)cc1`, the Ki in experiment [4] was 5700 nM; in experiment [1], above 1600 nM; in experiment [3], 2100 nM; in experiment [5], 400 nM.
On to `Fc1ccc(-c2[nH]c3cc(F)ccc3c2C2CCCNC2)cc1` (stereo unspecified), for which the Ki was 1300 nM in experiment [4]; 28 nM in experiment [1]; 1.1 nM in experiment [3]; 16 nM in experiment [5]; 0.09 nM in experiment [2].
As for `CN1CCN(C)C(c2c(-c3ccccc3)[nH]c3ccccc23)C1` (stereo unspecified), the Ki was above 1600 nM in experiment [1] and 320 nM in experiment [2].
With `c1ccc(-c2[nH]c3ccccc3c2C2CNCCO2)cc1` (stereo unspecified), the Ki in experiment [1] worked out at 1600 nM; in experiment [2], 18 nM.
For the molecule `CN1CCCCC1c1c(-c2ccccc2)[nH]c2ccccc12` (stereo unspecified), the Ki is above 1700 nM in experiment [1], 99 nM in experiment [3], 2000 nM in experiment [5] and 14 nM in experiment [2].
For `c1ccc(CCN2CCCC(c3c(-c4ccccc4)[nH]c4ccccc34)C2)cc1` (stereo unspecified), the Ki in experiment [1] came out at 500 nM; in experiment [5], 2400 nM; in experiment [2] it was 59 nM.
With `c1ccc(CN2CCCC(c3c(-c4ccccc4)[nH]c4ccccc34)C2)cc1` (stereo unspecified), the Ki in experiment [1] was 1600 nM; in experiment [3], 47 nM; in experiment [5], 2000 nM; in experiment [2], 20 nM.
For the molecule `Fc1ccc2c([C@@H]3CNCC[C@H]3F)c(-c3cccc4ccccc34)[nH]c2c1`, the Ki turned out to be 110 nM in experiment [4], 1400 nM in experiment [1], 8.5 nM in experiment [3] and 0.34 nM in experiment [2].
With `F[C@@H]1CCNC[C@H]1c1c(-c2ccccc2)[nH]c2ccc(Cl)cc12`, the inhibitory constant (Ki) is above 1600 nM in experiment [1], 40 nM in experiment [3] and 10.2 nM in experiment [2].
As for `Fc1ccc2c([C@@H]3CNCC[C@H]3F)c(-c3ccc4ccccc4c3)[nH]c2c1`, the inhibition constant (Ki) in experiment [4] stood at 500 nM; in experiment [1], 500 nM; in experiment [3], 2.1 nM; in experiment [2] it was 0.23 nM.
As for `Fc1ccc2c([C@@H]3CNCC[C@H]3F)c(-c3ccsc3)[nH]c2c1`, the inhibition constant (Ki) in experiment [4] stood at 1500 nM; in experiment [1] it was 1600 nM; in experiment [3], 2.8 nM; in experiment [5], 50 nM; in experiment [2], 0.11 nM.
On to `F[C@@H]1CCNC[C@H]1c1c(-c2ccccc2)[nH]c2cc(Cl)ccc12`, for which the values for the Ki in experiment [1], in experiment [3] and in experiment [2] were above 1600 nM, 16 nM and 2.3 nM, respectively.
Take `Fc1cccc2c([C@@H]3CNCC[C@H]3F)c(-c3ccccc3)[nH]c12`: the Ki in experiment [1] is above 1600 nM; in experiment [3], 27 nM; in experiment [5], 132 nM; in experiment [2], 0.46 nM.
Regarding `COC(=O)c1[nH]c2cc(F)ccc2c1[C@@H]1CNCC[C@H]1F`, the Ki was above 1600 nM in experiment [1], 7.3 nM in experiment [3], above 2000 nM in experiment [5] and 10.4 nM in experiment [2].
As to `Fc1ccc2c([C@@H]3CNCC[C@H]3F)c(C3CCCCC3)[nH]c2c1`, the Ki is above 1600 nM in experiment [1], 21 nM in experiment [3], 5 nM in experiment [5] and 0.25 nM in experiment [2].
On the same counts, the results for `F[C@@H]1CCNC[C@H]1c1c(-c2ccccc2)[nH]c2c(Cl)cccc12` are above 1600 nM, 6.7 nM, 154 nM and 0.69 nM.
The corresponding values for `Fc1ccc2c([C@@H]3CNCC[C@H]3F)c(-c3cccnc3)[nH]c2c1` are above 1600 nM, 7.3 nM, 85 nM and 0.35 nM.
